Test results published in ChEMBL document CHEMBL4689842, “EUbOPEN Chemogenomics Library wave 1” (2021).

How the values were obtained:
Assay type in all cases: toxicity, cell-based
Fibroblast = experiment: Incucyte cell viability with human fibroblast; conditions: 10 µM, compound concentration 10 uM; note: filed as whole numbers so only -1 and 0 and 1 occur
HEK-293T [1] = experiment: Multiplex assay against HEK293T; conditions: human;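 for Population Tubulin-Different-Phenotype (%): share of the cells with healthy nuclei that show this phenotype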
Procedure, shortened: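 Compound was added to live cells that had been stained at seeding with Hoechst33342, BioTracker Green Microtubule Cytoskeleton Dye, MitoTracker Red and Annexin V Alexa Fluor 680, and imaging followed on a CQ1 microscope at 37°C and 5% CO2. CellPathfinder machine-learning gating divided cells into Hoechst high-intensity objects or normal cells, normal cells into healthy, pyknosed or fragmented nuclei, and pyknosed cells into mitotic or apoptotic. Tubulin, mitochondrial-mass and membrane-permeability phenotypes are per cents of healthy-nucleus cells.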

HEK-293T [2] = experiment: Incucyte cell viability with HEK293T; conditions: human, 10 µM, compound concentration 10 uM; note: filed as whole numbers so only -1 and 0 and 1 occur
[3] = 0 h, replicate number 1, timepoint 0 hours
[4] = 6 h, replicate number 1, timepoint 6 hours
[5] = 12 h, replicate number 1, timepoint 12 hours
[6] = 18 h, replicate number 1, timepoint 18 hours
[7] = 24 h, replicate number 1, timepoint 24 hours
[8] = 12 h, 1 µM, compound concentration 1 uM, replicate 1
[9] = 12 h, 1 µM, compound concentration 1 uM, replicate 2
[10] = 12 h, 10 µM, compound concentration 10 uM, replicate 1
[11] = 12 h, 10 µM, compound concentration 10 uM, replicate 2
[12] = 24 h, 1 µM, compound concentration 1 uM, replicate 1
[13] = 24 h, 1 µM, compound concentration 1 uM, replicate 2
[14] = 24 h, 10 µM, compound concentration 10 uM, replicate 1
[15] = 24 h, 10 µM, compound concentration 10 uM, replicate 2

Cc1ccc(NC(=O)Nc2cc(C(F)(F)F)ccc2F)cc1Nc1ccc2c(c1)NC(=O)/C2=C\c1ccc[nH]1
Growth Rate (Fibroblast; [3]): 0
Growth Rate (Fibroblast; [4]): 0
Growth Rate (Fibroblast; [5]): 0
Growth Rate (Fibroblast; [6]): 0
Growth Rate (Fibroblast; [7]): 0
Population Apoptotic (%) (HEK-293T [1]; [8]): 13%
Population Fragmented Nuclei (%) (HEK-293T [1]; [8]): 19%
Population Healthy Nuclei (%) (HEK-293T [1]; [8]): 28%
Population Hoechst High Intensity Objects (%) (HEK-293T [1]; [8]): 16%
Population Membrane Permeable-Phenotype (%) (HEK-293T [1]; [8]): 59%
Population Mitochondria Different-Phenotype (%) (HEK-293T [1]; [8]): 0%
Population Mitotic Cells (%) (HEK-293T [1]; [8]): 86%
Population Normal (%) (HEK-293T [1]; [8]): 83%
Population Pyknosed Nuclei (%) (HEK-293T [1]; [8]): 51%
Population Tubulin-Different-Phenotype (%) (HEK-293T [1]; [8]): 28%
Total Cell Count (HEK-293T [1]; [8]): 644
Population Apoptotic (%) (HEK-293T [1]; [9]): 2%
Population Fragmented Nuclei (%) (HEK-293T [1]; [9]): 2%
Population Healthy Nuclei (%) (HEK-293T [1]; [9]): 83%
Population Hoechst High Intensity Objects (%) (HEK-293T [1]; [9]): 2%
Population Mitotic Cells (%) (HEK-293T [1]; [9]): 97%
Population Normal (%) (HEK-293T [1]; [9]): 97%
Population Pyknosed Nuclei (%) (HEK-293T [1]; [9]): 13%
Population Tubulin-Different-Phenotype (%) (HEK-293T [1]; [9]): 50%
Total Cell Count (HEK-293T [1]; [9]): 1372
Population Apoptotic (%) (HEK-293T [1]; [10]): 14%
Population Fragmented Nuclei (%) (HEK-293T [1]; [10]): 10%
Population Healthy Nuclei (%) (HEK-293T [1]; [10]): 68%
Population Hoechst High Intensity Objects (%) (HEK-293T [1]; [10]): 6%
Population Membrane Permeable-Phenotype (%) (HEK-293T [1]; [10]): 1%
Population Mitochondria Different-Phenotype (%) (HEK-293T [1]; [10]): 3%
Population Mitotic Cells (%) (HEK-293T [1]; [10]): 85%
Population Normal (%) (HEK-293T [1]; [10]): 93%
Population Pyknosed Nuclei (%) (HEK-293T [1]; [10]): 21%
Population Tubulin-Different-Phenotype (%) (HEK-293T [1]; [10]): 0%
Total Cell Count (HEK-293T [1]; [10]): 577
Population Apoptotic (%) (HEK-293T [1]; [11]): 4%
Population Fragmented Nuclei (%) (HEK-293T [1]; [11]): 7%
Population Healthy Nuclei (%) (HEK-293T [1]; [11]): 87%
Population Hoechst High Intensity Objects (%) (HEK-293T [1]; [11]): 2%
Population Mitochondria Different-Phenotype (%) (HEK-293T [1]; [11]): 5%
Population Mitotic Cells (%) (HEK-293T [1]; [11]): 95%
Population Normal (%) (HEK-293T [1]; [11]): 97%
Population Pyknosed Nuclei (%) (HEK-293T [1]; [11]): 5%
Population Tubulin-Different-Phenotype (%) (HEK-293T [1]; [11]): 2%
Total Cell Count (HEK-293T [1]; [11]): 1471
Population Apoptotic (%) (HEK-293T [1]; [12]): 15%
Population Fragmented Nuclei (%) (HEK-293T [1]; [12]): 20%
Population Healthy Nuclei (%) (HEK-293T [1]; [12]): 34%
Population Hoechst High Intensity Objects (%) (HEK-293T [1]; [12]): 14%
Population Membrane Permeable-Phenotype (%) (HEK-293T [1]; [12]): 47%
Population Mitochondria Different-Phenotype (%) (HEK-293T [1]; [12]): 0%
Population Mitotic Cells (%) (HEK-293T [1]; [12]): 84%
Population Normal (%) (HEK-293T [1]; [12]): 85%
Population Pyknosed Nuclei (%) (HEK-293T [1]; [12]): 45%
Population Tubulin-Different-Phenotype (%) (HEK-293T [1]; [12]): 33%
Total Cell Count (HEK-293T [1]; [12]): 618
Population Apoptotic (%) (HEK-293T [1]; [13]): 3%
Population Fragmented Nuclei (%) (HEK-293T [1]; [13]): 4%
Population Healthy Nuclei (%) (HEK-293T [1]; [13]): 82%
Population Hoechst High Intensity Objects (%) (HEK-293T [1]; [13]): 4%
Population Membrane Permeable-Phenotype (%) (HEK-293T [1]; [13]): 52%
Population Mitotic Cells (%) (HEK-293T [1]; [13]): 96%
Population Normal (%) (HEK-293T [1]; [13]): 95%
Population Pyknosed Nuclei (%) (HEK-293T [1]; [13]): 13%
Population Tubulin-Different-Phenotype (%) (HEK-293T [1]; [13]): 68%
Total Cell Count (HEK-293T [1]; [13]): 1297
Population Apoptotic (%) (HEK-293T [1]; [14]): 14%
Population Fragmented Nuclei (%) (HEK-293T [1]; [14]): 7%
Population Healthy Nuclei (%) (HEK-293T [1]; [14]): 82%
Population Hoechst High Intensity Objects (%) (HEK-293T [1]; [14]): 2%
Population Membrane Permeable-Phenotype (%) (HEK-293T [1]; [14]): 2%
Population Mitochondria Different-Phenotype (%) (HEK-293T [1]; [14]): 1%
Population Mitotic Cells (%) (HEK-293T [1]; [14]): 85%
Population Normal (%) (HEK-293T [1]; [14]): 97%
Population Pyknosed Nuclei (%) (HEK-293T [1]; [14]): 10%
Population Tubulin-Different-Phenotype (%) (HEK-293T [1]; [14]): 1%
Total Cell Count (HEK-293T [1]; [14]): 682
Population Apoptotic (%) (HEK-293T [1]; [15]): 0%
Population Fragmented Nuclei (%) (HEK-293T [1]; [15]): 18%
Population Healthy Nuclei (%) (HEK-293T [1]; [15]): 79%
Population Hoechst High Intensity Objects (%) (HEK-293T [1]; [15]): 3%
Population Membrane Permeable-Phenotype (%) (HEK-293T [1]; [15]): 3%
Population Mitochondria Different-Phenotype (%) (HEK-293T [1]; [15]): 0%
Population Mitotic Cells (%) (HEK-293T [1]; [15]): 100%
Population Normal (%) (HEK-293T [1]; [15]): 96%
Population Pyknosed Nuclei (%) (HEK-293T [1]; [15]): 2%
Population Tubulin-Different-Phenotype (%) (HEK-293T [1]; [15]): 2%
Total Cell Count (HEK-293T [1]; [15]): 2446
Growth Rate (HEK-293T [2]; [3]): 0
Growth Rate (HEK-293T [2]; [4]): 0
Growth Rate (HEK-293T [2]; [5]): 0
Growth Rate (HEK-293T [2]; [6]): 0
Growth Rate (HEK-293T [2]; [7]): 0
